Test results: PubChem BioAssay AID624067 (The Scripps Research Institute Molecular Screening Center, 2012);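 active means IC50 at or below 10 µM; inactive means IC50 above 10 µM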
“And” between values parts separate entries of the source, which are not always exact repeats. Equal entries are not always repeated.

target: Insulin-degrading enzyme (Homo sapiens) (UniProt P14735); assay: WT IDE enzyme inhibition, cell-free – biochemical, fluorescence polarization, run by assay provider, counter-screen for IDE inhibitor project, late-stage follow-up (AID 624067); conditions: recombinant IDE, FAbetaB cleavage
How it was run: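 Material – recombinant WT human IDE · Amount – IDE at 1 nM final, approximately EC80 · Also added – Abeta(1-40) peptide substrate, fluorescein- and Lys-biotin-labeled, 100 nM final · Doses – 10 semi-log points, top 100 µM · Incubation – reaction at 22 °C · Detection – fluorescence polarization, 485/525 nm, avidin capture · Benchmarks – high control Ii1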

Sequence of Insulin-degrading enzyme (Homo sapiens) (P14735 whole entry, looked up): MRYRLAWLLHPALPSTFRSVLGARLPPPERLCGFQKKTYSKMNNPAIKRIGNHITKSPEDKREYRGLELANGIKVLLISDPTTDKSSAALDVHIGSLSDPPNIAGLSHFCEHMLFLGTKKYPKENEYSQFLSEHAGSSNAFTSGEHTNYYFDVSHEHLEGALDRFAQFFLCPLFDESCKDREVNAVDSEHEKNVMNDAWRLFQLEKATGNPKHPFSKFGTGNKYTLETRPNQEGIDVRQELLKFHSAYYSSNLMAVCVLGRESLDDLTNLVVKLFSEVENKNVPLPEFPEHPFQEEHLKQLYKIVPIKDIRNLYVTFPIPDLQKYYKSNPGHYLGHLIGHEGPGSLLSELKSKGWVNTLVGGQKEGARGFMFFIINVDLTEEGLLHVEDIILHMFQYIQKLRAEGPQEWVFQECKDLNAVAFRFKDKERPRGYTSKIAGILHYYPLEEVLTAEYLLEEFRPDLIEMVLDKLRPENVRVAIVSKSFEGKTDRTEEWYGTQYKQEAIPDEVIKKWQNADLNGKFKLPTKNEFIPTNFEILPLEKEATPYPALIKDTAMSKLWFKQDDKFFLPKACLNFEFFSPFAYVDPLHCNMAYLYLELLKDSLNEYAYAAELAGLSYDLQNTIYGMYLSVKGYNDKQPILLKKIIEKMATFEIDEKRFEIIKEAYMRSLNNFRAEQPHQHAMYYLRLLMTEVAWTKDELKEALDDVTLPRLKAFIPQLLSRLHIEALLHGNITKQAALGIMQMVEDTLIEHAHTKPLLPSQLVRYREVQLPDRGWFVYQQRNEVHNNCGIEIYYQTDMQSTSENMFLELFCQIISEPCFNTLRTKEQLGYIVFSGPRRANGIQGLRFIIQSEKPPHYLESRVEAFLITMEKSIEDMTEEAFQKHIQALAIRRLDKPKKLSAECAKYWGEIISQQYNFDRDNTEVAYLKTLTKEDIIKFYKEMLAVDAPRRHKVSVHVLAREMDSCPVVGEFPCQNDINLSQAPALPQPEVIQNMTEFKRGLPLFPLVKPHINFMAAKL

Row | SMILES | IC50
1 | O=C(Nc1cccc(C(F)(F)F)c1)c1csc(-c2ccncc2)n1 | 5.3 µM
2 | Clc1cccc(-c2nnc(SCc3nc4ccccc4[nH]3)n2Cc2ccco2)c1 | 3.9 µM
3 | O=c1c2ccccc2sn1-c1cc(S(=O)(=O)N2CCOCC2)ccc1N1CCOCC1 | 1.4 µM
4 | COc1ccc(C(=O)N2CCN(C(=O)C3COc4ccccc4O3)CC2)cc1OC (stereo not given) | 1.9 µM and > 33 µM (inactive)
5 | Cc1cccc(-c2nnc(SCc3nc4ccccc4[nH]3)n2Cc2ccco2)c1 | 5.7 µM and 8.9 µM
